Results from ChEMBL document CHEMBL1287673, “Neo-tanshinlactone inspired synthesis, in vitro evaluation of novel substituted benzocoumarin derivatives as potent anti-breast cancer agents” (Bioorg Med Chem Lett, 2010).
pIC50: −log10 of the molar value. Active and inactive are the calls of the source. The rule behind the calls is not given here.

How the values were obtained:
MCF7 [1] = assay: Anticancer activity against human MCF7 cells expressing estrogen receptor by MTT assay; assay type: functional, cell-based
MCF7 [2] = assay: Cell cycle arrest in human MCF7 cells expressing estrogen receptor assessed as accumulation at G1/G0 phase at 10 uM after 24 hrs using propidium iodide staining by flow cytometry; assay type: functional, cell-based
Outline: (§1)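 MCF-7, 5 × 10⁵ cells/well at 70–80% confluence, serum-starved, then 10 µM compound for 24 h in phenol red-free medium. Cells fixed in 70% ethanol, rehydrated in PBS, and stained with PI (50 µg/ml) plus ribonuclease A (100 µg/ml). Flow cytometry gives % of cells in each cycle phase.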

MCF7 [3] = assay: Induction of apoptosis in human MCF7 cells expressing estrogen receptor assessed as cytoplasmic condensation at 10 uM after 18 hrs by Hoechst 33342 staining; assay type: functional, cell-based
Outline: (§2)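 MCF-7 at 70–80% confluence given 10 µM compound for 18 h in complete growth medium, then Hoechst 33342 stained and imaged with a ×40 objective. Apoptotic nuclei scored by shape and intensity and normalized to control; tamoxifen positive control.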

MCF7 [4] = assay: Induction of apoptosis in human MCF7 cells expressing estrogen receptor assessed as increase in caspase activity at 10 uM after 16 hrs; assay type: functional, cell-based
Outline: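 1 × 10⁴ MCF-7 cells/well at 70–80% confluence grown 16 h, then 10 µM compound for 16 h. General (homogeneous) caspase activity read fluorometrically, excitation 465 nm, emission 520 nm; compared with negative control.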

MCF7 [5] = assay: Cytotoxicity against human MCF7 cells expressing estrogen receptor assessed as loss of cell viability after 16 hrs by MTT assay; assay type: functional, cell-based
Outline: (§3)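 1 × 10⁵ MCF-7 cells at 70–80% confluence exposed 16 h to increasing compound concentrations; growth inhibition read by MTT as percent (Total/Control); tamoxifen positive control; n = 9.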

MCF7 [6] = assay: Induction of apoptosis in human MCF7 cells expressing estrogen receptor assessed as presence of nuclear fragmentation at 10 uM after 18 hrs by Hoechst 33342 staining; assay type: functional, cell-based; outline: as §2
MCF7 [7] = assay: Cytotoxicity against human MCF7 cells expressing estrogen receptor assessed as loss of cell viability at 20 uM after 16 hrs by MTT assay; assay type: functional, cell-based; outline: as §3
[8] = Cytotoxicity activity against Sprague-Dawley rat osteoblast cells at 10 uM by MTT assay; assay type: cell-based
Outline: (§4)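 Primary osteoblasts, 3 × 10³ cells/well, treated with 10 or 20 µM compound; viability and cell number read by MTT; n = 9.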

MCF7 [9] = assay: Induction of apoptosis in human MCF7 cells expressing estrogen receptor assessed as presence of apoptotic body at 10 uM after 18 hrs by Hoechst 33342 staining; assay type: functional, cell-based; outline: as §2
[10] = Cytotoxicity activity against Sprague-Dawley rat osteoblast cells at 20 uM by MTT assay; assay type: cell-based; outline: as §4
MCF7 [11] = assay: Cytotoxicity against human MCF7 cells expressing estrogen receptor assessed as loss of cell viability at 10 uM after 16 hrs by MTT assay; assay type: functional, cell-based; outline: as §3
MCF7 [12] = assay: Induction of apoptosis in human MCF7 cells expressing estrogen receptor at 10 uM after 24 hrs using annexin-V FITC and propidium iodide staining by flow cytometry; assay type: functional, cell-based
Outline: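 MCF-7 (5 × 10⁵ cells) at 70–80% confluence held 24 h in DMEM/10% FBS with or without 10 µM compound. Harvested, stained with Annexin-V-FITC and PI, and read by flow cytometry as % apoptotic (Annexin-positive/PI-negative) and necrotic (PI-positive) cells.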

MCF7 [13] = assay: Cell cycle arrest in human MCF7 cells expressing estrogen receptor assessed as accumulation at G2 phase at 10 uM after 24 hrs using propidium iodide staining by flow cytometry; assay type: functional, cell-based; outline: as §1

| SMILES | pIC50 (MCF7 [1]) | further results |
| --- | --- | --- |
| Cc1cc(=O)oc2c3c(ccc12)C(=O)/C(=C\NC(C)(C)C)C=C3C=O | 4.70 | – |
| Cc1ccc(C(=O)/C=C/C2=CC(=C/NC(C)(C)C)/C(=O)c3ccc4c(C)cc(=O)oc4c32)cc1 | 4.01 | – |
| Cc1ccc(C(=O)/C=C/C2=CC(=C/NC(C)C)/C(=O)c3ccc4c(C)cc(=O)oc4c32)c(C)c1 | 4.46 | – |
| CCCN/C=C1/C=C(C=O)c2c(ccc3c(C)cc(=O)oc23)C1=O | 5.10 | Activity (MCF7 [2]): Active; Activity (MCF7 [3]): Active; Activity (MCF7 [4]): Active; Activity (MCF7 [5]): Dose-dependent effect; Activity (MCF7 [6]): Active; Activity (MCF7 [7]): Toxic; Activity [8]: Non-toxic; Activity (MCF7 [9]): Active; Activity [10]: Non-toxic |
| COc1ccc(C(=O)/C=C/c2cc(C=O)c(O)c3ccc4c(C)cc(=O)oc4c23)cc1 | < 4.00 | – |
| CN/C=C1/C=C(C=O)c2c(ccc3c(C)cc(=O)oc23)C1=O | 5.42 | Activity (MCF7 [2]): Active; Activity (MCF7 [3]): Active; Activity (MCF7 [4]): Active; Activity (MCF7 [5]): Dose-dependent effect; Activity (MCF7 [11]): Toxic; Activity (MCF7 [12]): Active; Activity (MCF7 [6]): Active; Activity [8]: Non-toxic; Activity (MCF7 [9]): Active; Activity [10]: Non-toxic |
| CCN/C=C1/C=C(C=O)c2c(ccc3c(C)cc(=O)oc23)C1=O | < 4.00 | – |
| Cc1ccc(C(=O)/C=C/c2cc(C=O)c(O)c3ccc4c(C)cc(=O)oc4c23)cc1 | < 4.00 | – |
| Cc1cc(=O)oc2c3c(ccc12)C(=O)/C(=C\NCCN1CCOCC1)C=C3C=O | < 4.00 | – |
| CCCCN/C=C1/C=C(C=O)c2c(ccc3c(C)cc(=O)oc23)C1=O | 5.19 | Activity (MCF7 [3]): Active; Activity (MCF7 [4]): Active; Activity (MCF7 [5]): Dose-dependent effect; Activity (MCF7 [6]): Active; Activity [8]: Non-toxic; Activity (MCF7 [9]): Active; Activity [10]: Non-toxic; Activity (MCF7 [13]): Active |
| CCN/C=C1C=C(/C=C/C(=O)c2ccc(OC)cc2)c2c(ccc3c(C)cc(=O)oc23)C/1=O | 4.52 | – |
| Cc1ccc(C(=O)/C=C/C2=CC(=C/NC(C)(C)C)/C(=O)c3ccc4c(C)cc(=O)oc4c32)c(C)c1 | < 4.00 | – |
| Cc1ccc(C(=O)/C=C/C2=CC(=C/NC(C)C)/C(=O)c3ccc4c(C)cc(=O)oc4c32)cc1 | 4.68 | – |
| CCCCN/C=C1C=C(/C=C/C(=O)c2ccc(O)cc2)c2c(ccc3c(C)cc(=O)oc23)C/1=O | 4.40 | – |
| Cc1ccc(C(=O)/C=C/c2cc(C=O)c(O)c3ccc4c(C)cc(=O)oc4c23)c(C)c1 | < 4.00 | – |
| Cc1cc(=O)oc2c1ccc1c(O)cccc12 | < 4.00 | – |
| COc1ccc(C(=O)/C=C/C2=CC(=C/NC(C)C)/C(=O)c3ccc4c(C)cc(=O)oc4c32)cc1 | < 4.00 | – |
| Cc1cc(=O)oc2c1ccc1c(O)c(C=O)cc(/C=C/C(=O)c3ccc(O)cc3)c12 | < 4.00 | – |

| SMILES | pIC50 (MCF7 [1]) | further results |
| --- | --- | --- |
| CCCCN/C=C1C=C(/C=C/C(=O)c2ccccc2)c2c(ccc3c(C)cc(=O)oc23)C/1=O | 4.00 | – |
| Cc1cc(=O)oc2c3c(ccc12)C(=O)/C(=C\NC(C)C)C=C3C=O | 3.89 | – |
| Cc1cc(=O)oc2c3c(ccc12)C(=O)/C(=C\NC(C)C)C=C3/C=C/C(=O)c1ccccc1 | < 4.00 | – |
| Cc1cc(=O)oc2c3c(ccc12)C(=O)/C(=C\NC(C)(C)C)C=C3/C=C/C(=O)c1ccccc1 | 4.04 | – |
| CCN/C=C1C=C(/C=C/C(=O)c2ccc(C)cc2)c2c(ccc3c(C)cc(=O)oc23)C/1=O | < 4.00 | – |
| Cc1cc(=O)oc2c1ccc1c(O)c(C=O)cc(C=O)c12 | < 4.00 | – |
| Cc1cc(=O)oc2c3c(ccc12)C(=O)/C(=C\NC(C)(C)C)C=C3/C=C/C(=O)c1ccc(O)cc1 | < 4.00 | – |
| CCN/C=C1C=C(/C=C/C(=O)c2ccc(C)cc2C)c2c(ccc3c(C)cc(=O)oc23)C/1=O | < 4.00 | – |
| CCCCN/C=C1C=C(/C=C/C(=O)c2ccc(C)cc2C)c2c(ccc3c(C)cc(=O)oc23)C/1=O | < 4.00 | – |
| CCN/C=C1C=C(/C=C/C(=O)c2ccccc2)c2c(ccc3c(C)cc(=O)oc23)C/1=O | 4.06 | – |
| COc1ccc(C(=O)/C=C/C2=CC(=C/NC(C)(C)C)/C(=O)c3ccc4c(C)cc(=O)oc4c32)cc1 | < 4.00 | – |
| CCCCN/C=C1C=C(/C=C/C(=O)c2ccc(OC)cc2)c2c(ccc3c(C)cc(=O)oc23)C/1=O | 4.04 | – |
| CCCCCCCN/C=C1/C=C(C=O)c2c(ccc3c(C)cc(=O)oc23)C1=O | < 4.00 | – |
| CCCCN/C=C1C=C(/C=C/C(=O)c2ccc(C)cc2)c2c(ccc3c(C)cc(=O)oc23)C/1=O | < 4.00 | – |
| Cc1cc(=O)oc2c3c(ccc12)C(=O)/C(=C\NC(C)C)C=C3/C=C/C(=O)c1ccc(O)cc1 | 4.49 | – |
| Cc1cc(=O)oc2c1ccc1c(O)c(C=O)cc(/C=C/C(=O)c3ccccc3)c12 | < 4.00 | – |
| CCN/C=C1C=C(/C=C/C(=O)c2ccc(O)cc2)c2c(ccc3c(C)cc(=O)oc23)C/1=O | 4.07 | – |
| CC/C(=C(\c1ccccc1)c1ccc(OCCN(C)C)cc1)c1ccccc1 [TAMOXIFEN] | 4.93 | – |
